Results reported in ChEMBL document CHEMBL3227962, “Synthesis of hydroxy- and amino-substituted benzohydroxamic acids: inhibition of ribonucleotide reductase and antitumor activity” (J Med Chem, 1979).

Legend:
[1] = organism: Rattus norvegicus; assay: Inhibition of ribonucleotide reductase purified from rat Novikoff hepatoma assessed as inhibition of [3H]CDP to [3H]dCDP conversion after 40 mins
Method in brief: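 Ribonucleotide reductase was partially purified from Novikoff hepatoma. The 0.34 mL mix held 3 µCi [3H]CDP (14–19 Ci/mmol), 3.3 mM ATP, 5.9 mM MgCl2, 8.8 mM Hepes pH 7.5, 15 mM DTT and 0.4–1.3 mg enzyme protein, incubated 40 min at 30 °C. Vehicle was water, ≤1% ethanol or 2% DMSO. Each inhibitor was tested at ≥3 concentrations, with actives repeated. ID50 was read from graphs.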

[2] = system: L1210; assay: Antitumor activity against ip dosed mouse L1210 cells allografted in C6D2F1 mouse assessed as dose to achieve maximum life span administered for 8 days starting from day 1 of challenge; format: functional
Method in brief: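 L1210 leukemia propagated in DBA/2 mice; diluted ascitic fluid (0.10 mL, 10^5 cells) injected ip into female C6D2F1 mice (~20 g) on day 0. Compounds given ip once daily for 8 days from day 1, generally three doses in the 100–1000 mg/kg range, 8 mice per dose; other doses per toxicity. Read-out: life span as T/C %.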

[3] = system: L1210; assay: Antitumor activity against mouse L1210 cells allografted in C6D2F1 mouse at 100 to 1000 mg/kg, ip for 8 days starting from day 1 of challenge relative to control; conditions: dose mg/kg 100-1000; route intraperitoneal
[4] = system: L1210; assay: Antitumor activity against mouse L1210 cells allografted in C6D2F1 mouse at 200 mg/kg, ip for 8 days starting from day 1 of challenge relative to control; format: functional; conditions: route intraperitoneal
[5] = system: L1210; assay: Antitumor activity against mouse L1210 cells allografted in C6D2F1 mouse at 500 mg/kg, ip for 8 days starting from day 1 of challenge relative to control; format: functional; conditions: route intraperitoneal
[6] = system: L1210; assay: Antitumor activity against mouse L1210 cells allografted in C6D2F1 mouse at 600 mg/kg, ip for 8 days starting from day 1 of challenge relative to control; format: functional; conditions: route intraperitoneal
[7] = system: L1210; assay: Antitumor activity against mouse L1210 cells allografted in C6D2F1 mouse at 700 mg/kg, ip for 8 days starting from day 1 of challenge relative to control; format: functional; conditions: route intraperitoneal
[8] = system: L1210; assay: Antitumor activity against mouse L1210 cells allografted in C6D2F1 mouse at 1000 mg/kg, ip for 8 days starting from day 1 of challenge relative to control; format: functional; conditions: route intraperitoneal
[9] = organism: Rattus norvegicus; assay: Ratio of hydroxyurea ID50 to compound ID50 for ribonucleotide reductase purified from rat Novikoff hepatoma assessed as inhibition of [3H]CDP to [3H]dCDP conversion after 40 mins
[10] = system: L1210; assay: Antitumor activity against mouse L1210 cells allografted in C6D2F1 mouse at 300 mg/kg, ip for 8 days starting from day 1 of challenge relative to control; format: functional; conditions: route intraperitoneal
[11] = system: L1210; assay: Antitumor activity against mouse L1210 cells allografted in C6D2F1 mouse at 63 mg/kg, ip for 8 days starting from day 1 of challenge relative to control; format: functional; conditions: route intraperitoneal
[12] = system: L1210; assay: Antitumor activity against mouse L1210 cells allografted in C6D2F1 mouse at 75 mg/kg, ip for 8 days starting from day 1 of challenge relative to control; format: functional; conditions: route intraperitoneal
[13] = system: L1210; assay: Antitumor activity against mouse L1210 cells allografted in C6D2F1 mouse at 125 mg/kg, ip for 8 days starting from day 1 of challenge relative to control; format: functional; conditions: route intraperitoneal
[14] = system: L1210; assay: Antitumor activity against mouse L1210 cells allografted in C6D2F1 mouse at 320 mg/kg, ip for 8 days starting from day 1 of challenge relative to control; format: functional; conditions: route intraperitoneal
[15] = system: L1210; assay: Antitumor activity against mouse L1210 cells allografted in C6D2F1 mouse at 100 mg/kg, ip for 8 days starting from day 1 of challenge relative to control; format: functional; conditions: route intraperitoneal
[16] = system: L1210; assay: Antitumor activity against mouse L1210 cells allografted in C6D2F1 mouse at 400 mg/kg, ip for 8 days starting from day 1 of challenge relative to control; format: functional; conditions: route intraperitoneal
[17] = system: L1210; assay: Antitumor activity against mouse L1210 cells allografted in C6D2F1 mouse at 800 mg/kg, ip for 8 days starting from day 1 of challenge relative to control; format: functional; conditions: route intraperitoneal
[18] = system: Mus musculus; assay: Toxicity in mouse L1210 cells allografted C6D2F1 mouse at 800 mg/kg, ip for 8 days measured on day 2; format: organism-based; parameters: dose 800 mg/kg, route intraperitoneal; conditions: in vivo, 192 h
[19] = system: L1210; assay: Antitumor activity against mouse L1210 cells allografted in C6D2F1 mouse at 139 mg/kg, ip bid at interval of 1 hr between each dosing for 8 days starting from day 1 of challenge relative to control; format: functional; conditions: route intraperitoneal
Method in brief: (§1)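 Mice were female C6D2F1 of about 20 g, inoculated ip on day 0 with 10^5 L1210 ascites cells grown in DBA/2 mice. Drug was given ip twice daily at 139 mg/kg per dose for 8 days, varying the interval between the two daily injections. Read-out is the T/C % of life span.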

[20] = system: L1210; assay: Antitumor activity against mouse L1210 cells allografted in C6D2F1 mouse at 139 mg/kg, ip bid at interval of 3 hrs between each dosing for 8 days starting from day 1 of challenge relative to control; format: functional; conditions: route intraperitoneal; method in brief: as §1
[21] = system: L1210; assay: Antitumor activity against mouse L1210 cells allografted in C6D2F1 mouse at 139 mg/kg, ip bid at interval of 5 hrs between each dosing for 8 days starting from day 1 of challenge relative to control; format: functional; conditions: route intraperitoneal; method in brief: as §1
[22] = system: L1210; assay: Antitumor activity against mouse L1210 cells allografted in C6D2F1 mouse at 139 mg/kg, ip bid at interval of 7 hrs between each dosing for 8 days starting from day 1 of challenge relative to control; format: functional; conditions: route intraperitoneal; method in brief: as §1
[23] = system: L1210; assay: Antitumor activity against mouse L1210 cells allografted in C6D2F1 mouse at 450 mg/kg, ip for 8 days starting from day 1 of challenge relative to control; format: functional; conditions: route intraperitoneal
[24] = system: Mus musculus; assay: Toxicity in mouse L1210 cells allografted C6D2F1 mouse at 500 mg/kg, ip for 8 days measured on day 3; format: organism-based; parameters: dose 500 mg/kg, route intraperitoneal; conditions: in vivo, 192 h

Row | Compound | ID50 [1] | Activity [2] | T/C [3] | also measured
1 | O=C(NO)c1cc(O)ccc1O | 200 µM | 300 mg/kg | 130% | –
2 | O=C(NO)c1ccc(O)cc1 | 250 µM | 400 mg/kg | 124% | –
3 | O=C(NO)c1cccc(O)c1 | 350 µM | 500 mg/kg | 177% | T/C [4]: 123%; T/C [5]: 177%; T/C [6]: 156%; T/C [7]: 148%; T/C [8]: 68%
4 | O=C(NO)c1ccc(O)c(O)c1O | 3.5 µM | 125 mg/kg | 130% | Ratio [9]: 140; T/C [4]: 108%; T/C [10]: 92%; T/C [11]: 111%; T/C [12]: 109%; T/C [13]: 130%; T/C [14]: 46%
5 | O=C(NO)c1ccc(O)cc1O | 250 µM | 500 mg/kg | 142% | –
6 | O=C(NO)c1c(O)cccc1O | 100 µM | – | – | –
7 | O=C(NO)c1ccc(O)c(O)c1 | 30 µM | 600 mg/kg | 203% | T/C [5]: 184%; T/C [6]: 203%; T/C [10]: 156%; T/C [15]: 125%; T/C [16]: 154%; T/C [17]: 28%; Activity [18]: Toxic
8 | Nc1ccccc1C(=O)NO | 120 µM | 500 mg/kg | 150% | –
9 | Nc1ccc(C(=O)NO)cc1N | 40 µM | 300 mg/kg | 140% | –
10 | Nc1ccc(C(=O)NO)c(O)c1 | 200 µM | 1000 mg/kg | 115% | –
11 | NC(=O)NO [HYDROXYUREA] | 500 µM | 2500 mg/kg | 162% | –
12 | O=C(NO)c1ccccc1 [BENZOHYDROXAMATE] | 400 µM | 500 mg/kg | 144% | –
13 | O=C(NO)c1ccccc1O [SALICYLHYDROXAMIC ACID] | 150 µM | 500 mg/kg | 147% | –
14 | O=C(NO)c1cc(O)cc(O)c1 | 400 µM | 1000 mg/kg | 152% | –
15 | O=C(NO)c1cc(O)c(O)c(O)c1 | 10 µM | 400 mg/kg | 153% | T/C [19]: 151%; T/C [20]: 168%; T/C [21]: 189%; T/C [22]: 172%; T/C [4]: 147%; T/C [15]: 125%; T/C [16]: 153%; T/C [17]: 56%
16 | Nc1cccc(C(=O)NO)c1 | 350 µM | 500 mg/kg | 110% | –
17 | O=C(NO)c1cccc(O)c1O | 8 µM | 200 mg/kg | 136% | T/C [4]: 136%; T/C [5]: 100%; T/C [10]: 107%; T/C [23]: 103%; Activity [24]: Toxic
18 | Nc1ccc(C(=O)NO)cc1 | 150 µM | 500 mg/kg | 162% | –
